The record followed here is ChEMBL document CHEMBL2375320, “Synthesis and antimicrobial activity of polyhalo isophthalonitrile derivatives” (2013).

What all share (assay type): functional
The test system of experiment [1] is Candida albicans. Put plainly: Antifungal activity against Candida albicans ATCC 10231 assessed as growth inhibition after 24 hrs by microbroth dilution method. The method in brief: (§1)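 Tube dilution: each compound or positive control (norfloxacin, fluconazole) prepared in DMSO at 11 concentrations from 0.98 to 1000 µg/mL. Inoculum and sterile water added to tubes each holding 1 mL of compound solution. Tubes incubated 24 h and inspected for turbidity. MIC is the lowest concentration with no visible growth. Run in triplicate.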

Experiment [2] concerns Bacillus cereus. Put plainly: Antibacterial activity against Bacillus cereus ATCC 14579 assessed as growth inhibition after 24 hrs by microbroth dilution method. The following applies: ATCC 14579, 24 h. The essentials: as §1
A general note: Broth dilution looks for growth in wells or tubes with falling amounts of substance.

Experiment [3] concerns Staphylococcus aureus. Description: Antibacterial activity against Staphylococcus aureus ATCC 6538 assessed as growth inhibition after 24 hrs by microbroth dilution method. As to conditions: ATCC 6538, 24 h. The method in brief:
as §1

Experiment [4] concerns Candida albicans. Put plainly: Antifungal activity against Candida albicans ATCC 10231 assessed as growth inhibition at 1000 ug/mL after 72 hrs by disk diffusion method. The following applies: for zone of inhibition at 1000 µg/mL: ATCC 10231, 72 h, read-out: IZ. The method in brief:
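Candida grown and kept on Sabouraud glucose agar plates. Compounds screened at a fixed 1000 µg/mL, with fluconazole as positive control. Plates incubated at 26 °C for 72 h, then zones of inhibition measured in mm.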
(In agar diffusion tests the substance spreads into inoculated agar from a disc or well.)

Experiment [5] concerns Pseudomonas aeruginosa. Put plainly: Antibacterial activity against Pseudomonas aeruginosa ATCC 15442 assessed as growth inhibition at 1000 ug/mL after 24 hrs by disk diffusion method. The following applies: for zone of inhibition at 1000 µg/mL: ATCC 15442, 24 h, read-out: IZ.
Experiment [6] deals with Escherichia coli. Put plainly: Antibacterial activity against Escherichia coli ATCC 8099 assessed as growth inhibition at 1000 ug/mL after 24 hrs by disk diffusion method.
In experiment [7] the test system is Staphylococcus aureus. Description: Antibacterial activity against Staphylococcus aureus ATCC 6538 assessed as growth inhibition at 1000 ug/mL after 24 hrs by disk diffusion method. The following applies: for zone of inhibition at 1000 µg/mL: ATCC 6538, 24 h, read-out: IZ.
Experiment [8] deals with Bacillus cereus. Description: Antibacterial activity against Bacillus cereus ATCC 14579 assessed as growth inhibition at 1000 ug/mL after 24 hrs by disk diffusion method. The following applies: for zone of inhibition at 1000 µg/mL: ATCC 14579, 24 h, read-out: IZ.

SMILES strings stand for the structures. Converted amounts (≈) assume the structure as drawn. The source made the active and inactive calls. No cut-off for these calls is given here.

Turning to `N#Cc1c(Cl)c(Cl)c(Cl)c(C#N)c1Cl` [CHLOROTHALONIL], the MIC in experiment [1] (ATCC 10231, 24 h) was determined as 0.5 µg/mL (≈ 1.88 µM); in experiment [2], 0.7 µg/mL (≈ 2.63 µM); in experiment [3] it was 0.5 µg/mL (≈ 1.88 µM). Also, the figures for the zone of inhibition at 1000 µg/mL in experiment [4], in experiment [7] and in experiment [8] were 9.9 mm, 20.1 mm and 20.2 mm, respectively. The “inhibition zone (IZ)” value in experiment [5] and in experiment [6] was “inactive” in each case.

Regarding `N#Cc1c(F)c(Cl)c(Nc2ccc(Cl)cc2)c(C#N)c1F`, the MIC entry in experiment [1] was “inactive”. For the same molecule, the MIC in experiment [2] amounted to 417 µg/mL (≈ 1290 µM); in experiment [3], 26 µg/mL (≈ 80.2 µM). Besides, the “inhibition zone (IZ)” value in experiment [4] and in experiment [6] was “inactive” throughout. The figures for the zone of inhibition at 1000 µg/mL in experiment [5], in experiment [7] and in experiment [8] were 7.6 mm, 10.7 mm and 12.2 mm, respectively.

Take `N#Cc1c(N)c(F)c(F)c(C#N)c1F`: the MIC stood at 62.5 µg/mL (≈ 317 µM) in experiment [1] (ATCC 10231, 24 h); 104 µg/mL (≈ 529 µM) in experiment [2]; 125 µg/mL (≈ 634 µM) in experiment [3]. Further, the zone of inhibition at 1000 µg/mL in experiment [4] is 7.5 mm; in experiment [5], 7.8 mm; in experiment [7], 11.8 mm; in experiment [8] it was 8 mm. Also, in experiment [6], the “inhibition zone (IZ)” value was “inactive”.

`CCCSc1c(Cl)c(SCCC)c(C#N)c(F)c1C#N`: the MIC in experiment [1] (ATCC 10231, 24 h) was over 500 µg/mL; in experiment [2], over 1000 µg/mL; in experiment [3] it was 11.7 µg/mL (≈ 35.6 µM). Further, the “inhibition zone (IZ)” value in experiment [4], in experiment [5] and in experiment [6] was “inactive” in each case. Besides, the figures for the zone of inhibition at 1000 µg/mL in experiment [7] and in experiment [8] were 8.8 mm and 7.5 mm, respectively.

Take `N#Cc1c(Cl)c(Cl)c(Nc2ccccc2)c(C#N)c1Cl`: the zone of inhibition at 1000 µg/mL in experiment [4] came to 15.3 mm. The “inhibition zone (IZ)” value in experiment [5], in experiment [6], in experiment [7] and in experiment [8] was “inactive” throughout.

Consider `N#Cc1c(F)c(F)c(Nc2ccc(Cl)cc2)c(C#N)c1F`, for which the MIC was 2.3 µg/mL (≈ 7.48 µM) in experiment [1] (ATCC 10231, 24 h); 31.3 µg/mL (≈ 102 µM) in experiment [2]; 1.5 µg/mL (≈ 4.88 µM) in experiment [3]. The zone of inhibition at 1000 µg/mL in experiment [4] was determined as 13.3 mm; in experiment [5] it was 7.8 mm; in experiment [7] it was 19.8 mm; in experiment [8], 16.7 mm. Moreover, the “inhibition zone (IZ)” value in experiment [6] was “inactive”.

Take `N#Cc1c(N)c(Cl)c(N2CCCCC2)c(C#N)c1N1CCCCC1`: the “inhibition zone (IZ)” value in experiment [5], in experiment [6], in experiment [7] and in experiment [8] was “inactive” in each case.

Turning to `N#Cc1c(N)c(Cl)c(F)c(C#N)c1F`, the MIC is 15.6 µg/mL (≈ 73 µM) in experiment [1] (ATCC 10231, 24 h); over 1000 µg/mL in experiment [2]; 46.9 µg/mL (≈ 220 µM) in experiment [3]. Besides, the zone of inhibition at 1000 µg/mL came out at 7.3 mm in experiment [4], 8.6 mm in experiment [7] and 7.4 mm in experiment [8]. Further, the “inhibition zone (IZ)” value in experiment [5] and in experiment [6] was “inactive” in each case.

On to `N#Cc1c(F)c(Cl)c(NCc2ccccc2)c(C#N)c1F`, for which the MIC in experiment [1] (ATCC 10231, 24 h) worked out at 0.5 µg/mL (≈ 1.65 µM); in experiment [2], 0.4 µg/mL (≈ 1.32 µM); in experiment [3] it was 0.5 µg/mL (≈ 1.65 µM). Besides, the zone of inhibition at 1000 µg/mL came out at 13.9 mm in experiment [4], 23.1 mm in experiment [7] and 22.6 mm in experiment [8]. The “inhibition zone (IZ)” value in experiment [5] and in experiment [6] was “inactive” in each case.

Regarding `N#Cc1c(Cl)c(Cl)c(NCc2ccccc2)c(C#N)c1Cl`, the “inhibition zone (IZ)” value in experiment [4], in experiment [5], in experiment [6], in experiment [7] and in experiment [8] was “inactive” each time.

On to `N#Cc1c(F)c(C#N)c(Sc2ccccc2)c(Cl)c1Sc1ccccc1`, for which the “inhibition zone (IZ)” value in experiment [4], in experiment [5], in experiment [6], in experiment [7] and in experiment [8] was “inactive” in each case.

Turning to `CN(C)CCCNc1c(Cl)c(N)c(C#N)c(F)c1C#N`, the “inhibition zone (IZ)” value in experiment [5] and in experiment [6] was “inactive” in each case. Further, the results for the zone of inhibition at 1000 µg/mL in experiment [7] and in experiment [8] were 14.2 mm and 15 mm, respectively.

As to `N#Cc1c(Cl)c(Cl)c(Sc2ccccc2)c(C#N)c1Cl`, the MIC in experiment [1] (ATCC 10231, 24 h) is over 500 µg/mL; in experiment [2], over 1000 µg/mL; in experiment [3], 250 µg/mL (≈ 736 µM). Also, the zone of inhibition at 1000 µg/mL in experiment [4] came to 6.8 mm; in experiment [7] it was 7.3 mm; in experiment [8], 7 mm. Also, the “inhibition zone (IZ)” value in experiment [5] and in experiment [6] was “inactive” each time.

As to `N#Cc1c(F)c(Cl)c(F)c(C#N)c1F`, the “inhibition zone (IZ)” value in experiment [4], in experiment [5], in experiment [6], in experiment [7] and in experiment [8] was “inactive” throughout.

For `CCCSc1c(Cl)c(N)c(C#N)c(Cl)c1C#N`, the MIC is over 1000 µg/mL in experiment [1] (ATCC 10231, 24 h); over 1000 µg/mL in experiment [2]; 500 µg/mL (≈ 1750 µM) in experiment [3]. The “inhibition zone (IZ)” value in experiment [5] and in experiment [6] was “inactive” throughout. The zone of inhibition at 1000 µg/mL in experiment [7] and in experiment [8] was 7 mm throughout.

As for `CCn1cc(C(=O)O)c(=O)c2cc(F)c(N3CCNCC3)cc21` [NORFLOXACIN], the MIC in experiment [2] and in experiment [3] was 0.5 µg/mL (≈ 1.57 µM) each time. The zone of inhibition at 1000 µg/mL in experiment [5] worked out at 18 mm; in experiment [6] (ATCC 8099, 24 h, read-out: IZ), 31 mm; in experiment [7], 19.9 mm; in experiment [8], 15.2 mm.

As to `N#Cc1c(N)c(Sc2ccccc2)c(Sc2ccccc2)c(C#N)c1Sc1ccccc1`, the “inhibition zone (IZ)” value in experiment [5], in experiment [6], in experiment [7] and in experiment [8] was “inactive” in each case.

As for `COc1ccc(Nc2c(Cl)c(F)c(C#N)c(F)c2C#N)cc1`, the “inhibition zone (IZ)” value in experiment [4], in experiment [5], in experiment [6] and in experiment [7] was “inactive” throughout. In addition, the zone of inhibition at 1000 µg/mL in experiment [8] came out at 6.8 mm.

On to `CCCSc1c(Cl)c(N)c(C#N)c(F)c1C#N`, for which the MIC was over 500 µg/mL in experiment [1] (ATCC 10231, 24 h); over 1000 µg/mL in experiment [2]; 1.6 µg/mL (≈ 5.93 µM) in experiment [3]. Also, the “inhibition zone (IZ)” value in experiment [5] and in experiment [6] was “inactive” each time. For the same molecule, the zone of inhibition at 1000 µg/mL is 8.5 mm in experiment [7] and 7.6 mm in experiment [8].

For the molecule `CCCSc1c(F)c(N)c(C#N)c(SCCC)c1C#N`, the “inhibition zone (IZ)” value in experiment [5] and in experiment [6] was “inactive” throughout. Also, the zone of inhibition at 1000 µg/mL worked out at 7.9 mm in experiment [7] and 7.4 mm in experiment [8].

Consider `OC(Cn1cncn1)(Cn1cncn1)c1ccc(F)cc1F` [FLUCONAZOLE], for which the MIC in experiment [1] (ATCC 10231, 24 h) worked out at 1 µg/mL (≈ 3.27 µM). Moreover, the zone of inhibition at 1000 µg/mL in experiment [4] was 22.5 mm.

As to `CN(C)CCCNc1c(F)c(N)c(C#N)c(F)c1C#N`, the “inhibition zone (IZ)” value in experiment [5] and in experiment [6] was “inactive” throughout. Besides, the zone of inhibition at 1000 µg/mL in experiment [7] is 7 mm; in experiment [8], 7.1 mm.

As to `CCCSc1c(Cl)c(N)c(C#N)c(SCCC)c1C#N`, the MIC in experiment [1] (ATCC 10231, 24 h) was over 1000 µg/mL; in experiment [2] it was over 1000 µg/mL; in experiment [3] it was 250 µg/mL (≈ 767 µM). The “inhibition zone (IZ)” value in experiment [5], in experiment [6] and in experiment [8] was “inactive” each time. Besides, the zone of inhibition at 1000 µg/mL in experiment [7] came to 7.5 mm.

Consider `N#Cc1c(F)c(F)c(F)c(C#N)c1F`, for which the “inhibition zone (IZ)” value in experiment [4], in experiment [5], in experiment [6], in experiment [7] and in experiment [8] was “inactive” each time.

For `COc1ccc(Nc2c(Cl)c(Cl)c(C#N)c(Cl)c2C#N)cc1`, the “inhibition zone (IZ)” value in experiment [4], in experiment [5], in experiment [6], in experiment [7] and in experiment [8] was “inactive” in each case.

In the case of `N#Cc1c(N)c(Cl)c(Cl)c(C#N)c1Cl`, the “inhibition zone (IZ)” value in experiment [4], in experiment [5], in experiment [6], in experiment [7] and in experiment [8] was “inactive” throughout.

With `N#Cc1c(Sc2ccccc2)c(F)c(Sc2ccccc2)c(C#N)c1Sc1ccccc1`, the “inhibition zone (IZ)” value in experiment [4], in experiment [5], in experiment [6] and in experiment [7] was “inactive” each time. The zone of inhibition at 1000 µg/mL in experiment [8] came to 9.8 mm.

The term MIC denotes the lowest concentration that inhibits growth of the organism.
